Reference: ChEMBL document CHEMBL1629439, “High-throughput identification of antibacterials against methicillin-resistant Staphylococcus aureus (MRSA) and the transglycosylase” (Bioorg Med Chem, 2010)
Converted amounts (≈) assume the structure as drawn.

How the values were obtained:
Acinetobacter baumannii = assay: Antimicrobial activity against Acinetobacter baumannii ATCC 49139 after 18 to 24 hrs by alamar blue assay; type: functional; conditions: Acinetobacter baumannii, ATCC 49139; read-out: MIC
In short: (§1)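 Broth microdilution per NCCLS in Mueller-Hinton broth, 8-point twofold dilutions, 384-well format. Exponential-phase cells at 5 × 10^5 cells/ml incubated with compound 18–24 h at 37 °C, then 20% Alamar blue added and fluorescence read. MIC90 taken as the lowest concentration preventing at least 90% bacterial growth.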

Escherichia coli = assay: Antimicrobial activity against Escherichia coli ATCC […] after 18 to 24 hrs by alamar blue assay; type: functional; conditions: Escherichia coli; read-out: MIC; in short: as §1
Staphylococcus aureus [1] = assay: Antimicrobial activity against methicillin-resistant Staphylococcus aureus ATCC 33592 after 18 to 24 hrs by alamar blue assay; type: functional; conditions: Staphylococcus aureus, ATCC 33592; read-out: MIC
In short: (§2)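 Broth microdilution per NCCLS standard, Mueller-Hinton broth, 8-point twofold dilutions; exponentially growing cells at 5 10^5 cells/ml with compound, 18–24 h at 37 C; 20% Alamar blue added, fluorescence read; MIC90 taken as lowest concentration preventing at least 90% growth.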

Serratia marcescens = assay: Antimicrobial activity against Serratia marcescens ATCC 14756 after 18 to 24 hrs by alamar blue assay; type: functional; conditions: Serratia marcescens, ATCC 14756; read-out: MIC; in short: as §1
Bacillus subtilis = assay: Antimicrobial activity against Bacillus subtilis ATCC 23857 after 18 to 24 hrs by alamar blue assay; type: functional; in short: as §1
[2] = system: Mycolicibacterium smegmatis; assay: Antimicrobial activity against Mycobacterium smegmatis BCRC 11565 after 18 to 24 hrs by alamar blue assay; type: functional; conditions: Mycolicibacterium smegmatis, BCRC 11565; read-out: MIC; in short: as §1
Staphylococcus aureus [3] = assay: Antimicrobial activity against Staphylococcus aureus ATCC 29213 after 18 to 24 hrs by alamar blue assay
Pseudomonas aeruginosa = assay: Antimicrobial activity against Pseudomonas aeruginosa ATCC 25619 after 18 to 24 hrs by alamar blue assay; type: functional; conditions: Pseudomonas aeruginosa, ATCC 25619; read-out: MIC; in short: as §1
Staphylococcus aureus [4] = assay: Antimicrobial activity against methicillin-resistant Staphylococcus aureus isolate NTUH4722 after 18 to 24 hrs by alamar blue assay; type: functional; in short: as §2
[5] = system: Stenotrophomonas maltophilia; assay: Antimicrobial activity against Stenotrophomonas maltophilia ATCC 13637 after 18 to 24 hrs by alamar blue assay; type: functional; conditions: Stenotrophomonas maltophilia, ATCC 13637; read-out: MIC; in short: as §1
Staphylococcus aureus [6] = assay: Antimicrobial activity against oxacillin- and methicillin-resistant Staphylococcus aureus isolate Sa-OXA-R2 after 18 to 24 hrs by alamar blue assay; type: functional; in short: as §2

SMILES	MIC (Acinetobacter baumannii) [µg/mL]	MIC (Escherichia coli) [µg/mL]	MIC (Staphylococcus aureus [1]) [µg/mL]	MIC (Serratia marcescens) [µg/mL]	MIC (Bacillus subtilis) [µg/mL]	MIC [2] [µg/mL]	MIC (Staphylococcus aureus [3]) [µg/mL]	MIC (Pseudomonas aeruginosa) [µg/mL]	MIC (Staphylococcus aureus [4]) [µg/mL]	MIC [5] [µg/mL]	MIC (Staphylococcus aureus [6]) [µg/mL]
O=C(Nc1cc(Cl)c(Cl)c(Cl)c1)c1cc(Cl)cc(Cl)c1O	16 (≈ 41.5 µM)	8 (≈ 20.8 µM)	0.5 (≈ 1.3 µM)	16 (≈ 41.5 µM)	< 0.03	0.5 (≈ 1.3 µM)	0.125 (≈ 0.324 µM)	16 (≈ 41.5 µM)	1 (≈ 2.59 µM)	16 (≈ 41.5 µM)	0.125 (≈ 0.324 µM)
O=C(Nc1nnc(-c2ccccc2Cl)o1)c1cccc(C(F)(F)F)c1	> 256	> 256	0.5 (≈ 1.36 µM)	> 256	0.5 (≈ 1.36 µM)	0.5 (≈ 1.36 µM)	1 (≈ 2.72 µM)	> 256	2 (≈ 5.44 µM)	> 256	0.5 (≈ 1.36 µM)
O=C(Nc1ccc(Cl)c(S(=O)(=O)Nc2cccc(Cl)c2)c1)c1ccc([N+](=O)[O-])o1	12 (≈ 26.3 µM)	256 (≈ 561 µM)	1.5 (≈ 3.29 µM)	32 (≈ 70.1 µM)	0.06 (≈ 0.132 µM)	0.5 (≈ 1.1 µM)	1.5 (≈ 3.29 µM)	128 (≈ 281 µM)	1.5 (≈ 3.29 µM)	32 (≈ 70.1 µM)	1.5 (≈ 3.29 µM)
CCc1cc(O)nc(N2NC(C)=CC2NC(=O)c2ccccc2F)n1 (stereo not given)	> 256	> 256	4 (≈ 11.6 µM)	> 256	0.25 (≈ 0.728 µM)	0.25 (≈ 0.728 µM)	1 (≈ 2.91 µM)	> 256	2 (≈ 5.82 µM)	> 256	1 (≈ 2.91 µM)
CCCC(NC(=O)Cc1c(C)c2cc3c(-c4ccc(Cl)cc4)coc3c(C)c2oc1=O)C(=O)O (stereo not given)	> 256	> 256	2.5 (≈ 5.19 µM)	> 256	> 64	1 (≈ 2.07 µM)	1.25 (≈ 2.59 µM)	> 256	2.5 (≈ 5.19 µM)	> 256	1.25 (≈ 2.59 µM)
O=C(Nc1nnc(-c2ccc(Cl)cc2)o1)c1cccc(Br)c1	> 256	> 256	0.5 (≈ 1.32 µM)	> 256	0.5 (≈ 1.32 µM)	0.5 (≈ 1.32 µM)	0.5 (≈ 1.32 µM)	> 256	2 (≈ 5.28 µM)	> 256	2 (≈ 5.28 µM)
Cc1ccc(NS(=O)(=O)c2ccc3c(c2)NCC(C)C(=O)S3)c(C)c1 (stereo not given)	> 256	> 256	2 (≈ 5.31 µM)	> 256	< 0.03	> 64	2 (≈ 5.31 µM)	> 256	16 (≈ 42.5 µM)	> 256	> 64
Cc1c(CC(=O)NCCC(=O)O)c(=O)oc2c(C)c3occ(-c4ccc(Cl)cc4)c3cc12	> 256	> 256	1.25 (≈ 2.75 µM)	> 256	> 64	1 (≈ 2.2 µM)	2.5 (≈ 5.51 µM)	> 256	2.5 (≈ 5.51 µM)	> 256	2.5 (≈ 5.51 µM)
Cc1cccc(NS(=O)(=O)c2ccc3c(c2)NC(=O)C(C)S3)c1C (stereo not given)	> 256	> 256	64 (≈ 177 µM)	> 256	< 0.03	> 64	2 (≈ 5.52 µM)	> 256	16 (≈ 44.1 µM)	> 256	16 (≈ 44.1 µM)
O=C1c2cc([N+](=O)[O-])cc3cc([N+](=O)[O-])cc(c23)C(=O)N1Nc1ccc(Cl)cc1	> 256	> 256	2.5 (≈ 6.06 µM)	> 256	4 (≈ 9.69 µM)	4 (≈ 9.69 µM)	2.5 (≈ 6.06 µM)	> 256	2.5 (≈ 6.06 µM)	> 256	2.5 (≈ 6.06 µM)
O=C1c2cccc3cccc(c23)C(=O)N1CCN1CCN(CCc2ccccc2)CC1	> 256	> 256	1 (≈ 2.42 µM)	> 256	4 (≈ 9.67 µM)	4 (≈ 9.67 µM)	1 (≈ 2.42 µM)	> 256	16 (≈ 38.7 µM)	> 256	0.5 (≈ 1.21 µM)
CCC1Sc2ccc(S(=O)(=O)Nc3ccc(C)cc3C)cc2NC1=O (stereo not given)	> 256	> 256	8 (≈ 21.2 µM)	> 256	< 0.03	> 64	1 (≈ 2.66 µM)	> 256	4 (≈ 10.6 µM)	> 256	> 64
CC1=CC(NC(=O)C(C)Oc2ccccc2)N(c2nc(C)c(C)c(O)n2)N1 (stereo not given)	> 256	> 256	0.25 (≈ 0.677 µM)	> 256	0.25 (≈ 0.677 µM)	0.25 (≈ 0.677 µM)	1 (≈ 2.71 µM)	> 256	1 (≈ 2.71 µM)	> 256	1 (≈ 2.71 µM)
CCCc1cc(O)nc(N2NC(C)=CC2NC(=O)c2ccccc2)n1 (stereo not given)	> 256	> 256	8 (≈ 23.6 µM)	> 256	0.25 (≈ 0.737 µM)	0.25 (≈ 0.737 µM)	2 (≈ 5.89 µM)	> 256	8 (≈ 23.6 µM)	> 256	8 (≈ 23.6 µM)
O=C(Nc1nnc(-c2ccc(F)cc2)o1)c1cccc(Cl)c1	> 256	> 256	0.5 (≈ 1.57 µM)	> 256	0.5 (≈ 1.57 µM)	0.5 (≈ 1.57 µM)	1 (≈ 3.15 µM)	> 256	1 (≈ 3.15 µM)	> 256	4 (≈ 12.6 µM)
